Assay results of several laboratories.
Protocols differ between the studies behind these lines.
Target: Tyrosine-protein kinase ZAP-70 (ZAP70, Homo sapiens, UniProt P43403)
One construct used (P43403 1-619): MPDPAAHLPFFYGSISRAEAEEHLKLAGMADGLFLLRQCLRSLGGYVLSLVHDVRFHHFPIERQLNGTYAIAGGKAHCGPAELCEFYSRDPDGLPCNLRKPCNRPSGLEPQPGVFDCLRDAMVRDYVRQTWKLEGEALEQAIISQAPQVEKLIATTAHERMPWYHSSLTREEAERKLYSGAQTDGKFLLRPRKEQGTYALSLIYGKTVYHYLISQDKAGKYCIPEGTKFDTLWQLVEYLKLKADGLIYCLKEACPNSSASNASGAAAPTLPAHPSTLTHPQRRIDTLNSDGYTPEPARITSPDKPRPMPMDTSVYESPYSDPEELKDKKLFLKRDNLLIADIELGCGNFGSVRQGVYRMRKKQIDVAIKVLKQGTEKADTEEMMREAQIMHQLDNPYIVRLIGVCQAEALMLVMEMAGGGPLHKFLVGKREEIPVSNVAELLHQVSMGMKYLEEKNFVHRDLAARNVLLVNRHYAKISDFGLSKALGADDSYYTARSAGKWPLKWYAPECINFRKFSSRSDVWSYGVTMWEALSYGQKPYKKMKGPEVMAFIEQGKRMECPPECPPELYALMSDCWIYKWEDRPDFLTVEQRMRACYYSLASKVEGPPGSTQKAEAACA

| Structure (SMILES) | assay | conditions | measurement | value |
| --- | --- | --- | --- | --- |
| Cc1c(NC(=O)c2cc(C(N)=O)nc3cc(F)ccc23)c(C(F)(F)F)nn1Cc1ccc(C(C)(C)C)cc1 | cell-free assay, competition with immobilised ligand | 1 µM | remaining binding | 100% |
| COc1cc(Cl)c(C(=O)N[C@@H](CN[C@H]2CC[C@@H](N)CC2)Cc2ccc(C#N)cc2)cc1-c1ccc(CN[C@H](C)c2ccc(C)cc2)o1 | enzyme activity, inhibitor | 1 µM | remaining activity | 93% |
| CCN(CC)CCNC(=O)c1c(C)[nH]c(/C=C2\C(=O)Nc3ccc(F)cc32)c1C | enzyme activity, inhibitor | 0.3 µM | inhibition | 2% |
| COc1ccc(COc2ccc(Cc3cnc(N)nc3N)cc2OC)cc1 | cell-free assay | 0.5 µM | remaining signal | 94.3% |
| Cc1sc(C(=O)NC2COC2)cc1-n1cc(NC(=O)Nc2c(F)cccc2Cl)cn1 | enzyme activity, inhibitor | 10 µM | remaining activity | 103% |
| COc1cc(Nc2cnc(C#N)c(O[C@H](C)CN(C)C)n2)ncc1-c1cnn(C)c1 | enzyme activity, inhibitor, radiometric | 1 µM | remaining activity | 104% |
| CC(C)(O)[C@H]1CC[C@H](Nc2ccc3ncc(-c4cccc(C(F)(F)F)c4)n3n2)CC1 | enzyme activity, inhibitor | 1 µM | remaining activity | 93.4% |
| CCCS(=O)(=O)Nc1ccc(F)c(C(=O)c2c[nH]c3ncc(-c4ccc(Cl)cc4)cc23)c1F | enzyme activity, inhibitor | 1 µM | inhibition | < 10% |
| CNC(=O)c1cc(Oc2ccc(NC(=O)Nc3ccc(Cl)c(C(F)(F)F)c3)cc2)ccn1 | enzyme activity, inhibitor | 10 µM | inhibition | -42% |
| c1nc2c(Nc3ccc4c(c3)OCCO4)nc(Nc3ccc4c(c3)OCCO4)nc2[nH]1 | enzyme activity, inhibitor | 10 µM | activity vs control | 62% |
| Cc1[nH]c(/C=C2\C(=O)Nc3ccc(F)cc32)c(C)c1C(=O)N[C@H]1CCN(C(=O)N(C)C)C1 | enzyme activity, inhibitor | 0.1 µM | remaining activity | 105% |
| FC(F)(F)Oc1cccc(-c2cnc3ccc(-c4ccncc4)nn23)c1 | enzyme activity, inhibitor, radiometric | 1 µM | activity vs control | 116% |
| O=C(Nc1cnn(-c2csc(C(=O)NC3COC3)c2)c1)Nc1c(F)cccc1Cl | enzyme activity, inhibitor | 5 µM | remaining activity | 104% |
| COc1ccc2c(c1)O[C@H](c1ccc(OC)c(OC)c1)C[C@@H]2NC(=O)C1(c2ccc3c(c2)OC(F)(F)O3)CC1 | cell-free assay, competition with immobilised ligand | 1 µM | remaining binding | 93% |
| Cc1ccc(C(=O)NCc2ccsc2)cc1C#Cc1cn(C(C)C)c2ncnc(N)c12 | enzyme activity, inhibitor | 1 µM | activity vs control | 89% |
| CNCc1ccc(-c2cc(-c3nc(-c4ccc(S(=O)(=O)C(C)C)cc4)cnc3N)on2)cc1 | enzyme activity, inhibitor | 0.4 µM | inhibition | 0% |
| Cc1cc(C)c(-n2ccn3nc(-c4cccnc4)cc23)cc1NC(=O)c1cc(C#N)cc(S(F)(F)(F)(F)F)c1 | cell-free assay, competition with immobilised ligand | 0.1 µM | remaining binding | 79.9% |
| CCN(CC)CCNC(=O)c1c(C)[nH]c(/C=C2\C(=O)Nc3ccc(F)cc32)c1C | enzyme activity, inhibitor | 0.1 µM | remaining activity | 101% |
| Nc1ncnc2occ(-c3ccc(NC(=O)Nc4cc(C(F)(F)F)ccc4F)cc3)c12 | cell-free assay, inhibitor | 20 µM | remaining signal | 2.4% |
| O=C(NS(=O)(=O)c1ccc(NCC2CCOCC2)c([N+](=O)[O-])c1)c1ccc(N2CCN(Cc3ccc(C(F)(F)F)cc3-c3ccc(Cl)cc3)CC2)cc1Oc1cnc2[nH]ccc2c1 | cell-free assay, competition with immobilised ligand | 1 µM | remaining binding | 82% |
| CS(=O)(=O)Nc1cccc(-c2csc(NC(=O)CSc3nc4nccnc4c(=O)n3CCc3ccccc3)n2)c1 | enzyme activity, inhibitor | 10 µM | inhibition | 9% |
| C[C@@H]1CN(c2cc(-c3n[nH]c4ccc(OC5(C)CC5)cc34)ncn2)C[C@H](C)O1 | cell-free assay, competition with immobilised ligand | 0.1 µM | remaining binding | 83% |
| N#CCCc1ccc2c(c1)-c1[nH]c3ccc([N+](=O)[O-])cc3c1CC(=O)N2 | cell-free assay | 0.5 µM | remaining signal | 106% |
| CC(C)(C)c1nc(-c2cccc(NS(=O)(=O)c3c(F)cccc3F)c2F)c(-c2ccnc(N)n2)s1 | enzyme activity, inhibitor, radiometric | 1 µM | remaining activity | 92% |
| Cc1noc([C@H]2C[C@@H](c3ccc(C(F)(F)F)cc3)CN(C(=O)N3CCS(=O)(=O)C3)C2)n1 | cell-free assay, competition with immobilised ligand | 1 µM | remaining binding | 100% |
| COc1cc2ncnc(Nc3ccc(F)c(Cl)c3)c2cc1OCCCN1CCOCC1 | cell-free assay | 0.5 µM | remaining signal | 96.5% |
| CCCOc1ccc([C@H]2[C@H](C(=O)O)[C@@H](c3ccc4c(c3)OCO4)CN2CC(=O)Nc2c(CC)cccc2CC)cc1 | cell-free assay, competition with immobilised ligand | 1 µM | remaining binding | 50% |
| COc1cc2ncnc(Nc3ccc(Oc4ccccc4)cc3C)c2cc1OC | enzyme activity, inhibitor | 1 µM | inhibition | 0% |
| NS(=O)(=O)c1cc(NC(=O)Cc2ccccc2)ccc1Oc1cccc(Cl)c1 | cell-free assay, competition with immobilised ligand | 1 µM | remaining binding | 87% |
| CCOc1cc(-c2nncn2C)ccc1Nc1ncc2cc(C)nc(NCC(C)(C)C)c2n1 | enzyme activity, inhibitor, FRET | 1 µM | inhibition | < 15% |
